# Measured values pooled from the literature.
# Protocols differ between the studies behind these lines.
# Target: Ribosomal protein S6 kinase beta-1 (RPS6KB1, Homo sapiens, UniProt P23443)
# Read-out: enzyme activity
# Action: inhibitor
Compound,technique,concentration,remaining activity
Cc1[nH]c(/C=C2\C(=O)Nc3ccc(F)cc32)c(C)c1C(=O)N[C@H]1CCN(C(=O)N(C)C)C1,,0.1 µM,84%
Nc1nc(Nc2ccccc2)sc1C(=O)c1c(F)cccc1F,,10 µM,57%
O=C(Nc1cnn(-c2csc(C(=O)NC3COC3)c2)c1)Nc1c(F)cccc1Cl,,5 µM,97.7%
CC(C)(C)c1nc(-c2cccc(NS(=O)(=O)c3c(F)cccc3F)c2F)c(-c2ccnc(N)n2)s1,radiometric,1 µM,75%
Oc1cccc(-c2nc(N3CCOCC3)c3oc4ncccc4c3n2)c1,,10 µM,90%
CCCOc1ccc(OC)c(F)c1C(=O)c1ccc(C(=O)N[C@@H]2CNC[C@H]2NC(=O)c2ccc3[nH]ncc3c2)cc1,,10 µM,2%
Cc1cnc(NC2CCOCC2)nc1-n1cnc(C(=O)NC(CN)c2cc(F)cc(Cl)c2)c1 (stereo not drawn),radiometric,1 µM,71%
Nc1nc(NC2CCCCC2)sc1C(=O)c1ccccc1,,10 µM,78%
Cc1ccc(Nc2nccc(N(C)c3ccc4c(C)n(C)nc4c3)n2)cc1S(N)(=O)=O,,0.5 µM,96%
Cc1ccc(C(=O)Nc2ccc(CN3CCN(C)CC3)c(C(F)(F)F)c2)cc1C#Cc1cnc2cccnn12,,23.5 nM,68%
CCN(CC)CCNC(=O)c1c(C)[nH]c(/C=C2\C(=O)Nc3ccc(F)cc32)c1C,,0.1 µM,79%
COc1cc(Nc2cnc(C#N)c(O[C@H](C)CN(C)C)n2)ncc1-c1cnn(C)c1,radiometric,1 µM,55%
